Reference: ChEMBL document CHEMBL1143930, “S-Euglobals: biomimetic synthesis, antileishmanial, antimalarial, and antimicrobial activities” (Bioorg Med Chem, 2008)
≈ marks a conversion by molar mass, not a printed value. Calls of active or inactive are those of the source. No cut-off for these calls is given here.

Columns and labels:
Cryptococcus neoformans = assay: Antifungal activity against Cryptococcus neoformans; assay type: functional, organism-based
Method in brief: (§1)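 Modified NCCLS broth microdilution. Samples in DMSO were serially diluted in 0.9% saline and tested in duplicate. Inocula were matched to the 0.5 McFarland standard by absorbance at 630 nm, then diluted in broth. Growth, solvent and media controls were included. Plates were read at 630 nm before and after incubation, and IC50 was taken from percent growth versus concentration.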

Aspergillus fumigatus = assay: Antifungal activity against Aspergillus fumigatus; assay type: functional, organism-based; method in brief: as §1
SK-OV-3 [1] = assay: Cytotoxicity against human SK-OV3 cells by neutral red assay; assay type: functional, cell-based
Method in brief: (§2)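 Cells were seeded at 25,000 per well and incubated 24 h. Test samples were added at a range of concentrations, followed by a further 48 h incubation. Viable cells were quantified by Neutral Red uptake, and IC50 was read from dose curves of percent growth versus concentration.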

KB = assay: Cytotoxicity against human KB cells by neutral red assay up to 25 ug/mL; assay type: functional, cell-based; method in brief: as §2
Plasmodium falciparum [2] = assay: Antimalarial activity against chloroquine-sensitive Plasmodium falciparum D6 by LDH release assay; assay type: functional, organism-based
Method in brief: (§3)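 Infected red cells (W2 or D6), 2% parasitemia, 2% hematocrit, in RPMI 1640 with 10% human serum and 60 µg/mL amikacin, exposed to serial sample dilutions. Incubated 72 h at 37 C under 90% N2/5% O2/5% CO2. Parasite LDH measured with Malstat reagent (30 min, room temperature), then NBT/PES 1 h in dark, stopped with 5% acetic acid, read at 650 nm. IC50 from dose-response curves.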

[3] = Selectivity index, ratio of IC50 for african green monkey (Cercopithecus aethiops) Vero cells to IC50 for Plasmodium falciparum D6; assay type: functional
Method in brief: (§4)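 The index is IC50 in Vero cells (Neutral Red, 48 h exposure) divided by IC50 against P. falciparum D6 or W2. For the parasite assay, infected erythrocytes at 2% parasitemia and 2% hematocrit in RPMI 1640 with 10% human serum were incubated 72 h at 37 C under 90% N2, 5% O2, 5% CO2. Parasite LDH was measured with Malstat plus NBT/PES at 650 nm.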

Leishmania donovani = assay: Antileishmanial activity against Leishmania donovani promastigotes after 48 hrs by Alamar blue assay; assay type: functional, organism-based
Method in brief: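 L. donovani promastigotes were grown in RPMI 1640 with 10% fetal calf serum at 26 C. A 3-day-old culture was diluted to 5 × 10^5 promastigotes/mL, and drug dilutions were made directly in the cell suspension. After 48 h at 26 C, growth was read by Alamar Blue fluorescence (ex 544/em 590 nm). IC50 and IC90 came from percent growth versus concentration curves.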

Plasmodium falciparum [4] = assay: Antimalarial activity against chloroquine-resistant Plasmodium falciparum W2 by LDH release; assay type: functional, organism-based; method in brief: as §3
[5] = Cytotoxicity against pig LLC-PK11 cells by neutral red assay; assay type: cell-based; settings: Sus scrofa; method in brief: as §2
Candida albicans = assay: Antifungal activity against Candida albicans; assay type: functional, organism-based; method in brief: as §1
SK-MEL [6] = assay: Cytotoxicity against human SKMEL cells by neutral red assay; assay type: functional, cell-based; method in brief: as §2
[7] = Selectivity index, ratio of IC50 for african green monkey (Cercopithecus aethiops) Vero cells to IC50 for Plasmodium falciparum W2; assay type: functional; method in brief: as §4
Vero [8] = assay: Cytotoxicity against african green monkey Vero cells by neutral red assay; assay type: cell-based; settings: chlorocebus sabaeus; method in brief: as §2
BT-549 [9] = assay: Cytotoxicity against human BT549 cells by neutral red assay; assay type: functional, cell-based; method in brief: as §2
[10] = Cytotoxicity against pig LLC-PK11 cells by neutral red assay up to 25 ug/mL; assay type: cell-based, Sus scrofa; method in brief: as §2
Vero [11] = assay: Cytotoxicity against african green monkey Vero cells by neutral red assay up to 25 ug/mL; assay type: cell-based; settings: chlorocebus sabaeus; method in brief: as §2
SK-OV-3 [12] = assay: Cytotoxicity against human SK-OV3 cells by neutral red assay up to 25 ug/mL; assay type: functional, cell-based; method in brief: as §2
BT-549 [13] = assay: Cytotoxicity against human BT549 cells by neutral red assay up to 25 ug/mL; assay type: functional, cell-based; method in brief: as §2
SK-MEL [14] = assay: Cytotoxicity against human SKMEL cells by neutral red assay up to 25 ug/mL; assay type: functional, cell-based; method in brief: as §2

## CC(C)C[C@@H]1C[C@@]2(CC[C@@H]3C[C@H]2C3(C)C)Oc2c(C=O)c(O)c(C=O)c(O)c21 [ROBUSTADIAL A]
Cryptococcus neoformans
  Activity: inactive
Aspergillus fumigatus
  Activity: inactive
SK-OV-3 [1]
  IC50: > 25 µg/mL
KB
  Activity: inactive
Plasmodium falciparum [2]
  IC50: 4.76 µg/mL (≈ 12.3 µM)
[3]
  Selectivity index: 4
Leishmania donovani
  IC50: 20 µg/mL (≈ 51.7 µM)
  IC90: 39 µg/mL (≈ 101 µM)
Plasmodium falciparum [4]
  IC50: 2.8 µg/mL (≈ 7.24 µM)
[5]
  IC50: 17 µg/mL (≈ 44 µM)
Candida albicans
  Activity: inactive
SK-MEL [6]
  IC50: > 25 µg/mL
[7]
  Selectivity index: 6.8
Vero [8]
  IC50: 19 µg/mL (≈ 49.2 µM)
BT-549 [9]
  IC50: 19 µg/mL (≈ 49.2 µM)

## CC(C)CC(=O)c1c(O)c(C=O)c(O)c2c1O[C@@]1(C)[C@H](CC[C@H]3[C@@H]1C3(C)C)C2
Cryptococcus neoformans
  Activity: inactive
Aspergillus fumigatus
  Activity: inactive
[10]
  Activity: Not Active
Vero [11]
  Activity: Not Active
SK-OV-3 [12]
  Activity: inactive
KB
  Activity: inactive
Plasmodium falciparum [2]
  IC50: 3.4 µg/mL (≈ 8.8 µM)
[3]
  Selectivity index: >7.4
BT-549 [13]
  Activity: inactive
Leishmania donovani
  IC50: 5.5 µg/mL (≈ 14.2 µM)
  IC90: 28 µg/mL (≈ 72.4 µM)
Plasmodium falciparum [4]
  IC50: 2.7 µg/mL (≈ 6.99 µM)
Candida albicans
  Activity: inactive
SK-MEL [6]
  IC50: 25 µg/mL (≈ 64.7 µM)
[7]
  Selectivity index: >9.3

## CC(C)C[C@H]1C[C@]2(CC[C@@H]3C[C@H]2C3(C)C)Oc2c(C=O)c(O)c(C=O)c(O)c21 [ROBUSTADIAL B]
Cryptococcus neoformans
  Activity: inactive
Aspergillus fumigatus
  Activity: inactive
[10]
  Activity: Not Active
Vero [11]
  Activity: Not Active
SK-OV-3 [12]
  Activity: inactive
KB
  Activity: inactive
Plasmodium falciparum [2]
  IC50: 4.5 µg/mL (≈ 11.6 µM)
[3]
  Selectivity index: >5.6
SK-MEL [14]
  Activity: inactive
Leishmania donovani
  IC50: 16 µg/mL (≈ 41.4 µM)
  IC90: 16 µg/mL (≈ 41.4 µM)
Plasmodium falciparum [4]
  IC50: 4.76 µg/mL (≈ 12.3 µM)
Candida albicans
  Activity: inactive
[7]
  Selectivity index: >5.3
BT-549 [9]
  IC50: 25 µg/mL (≈ 64.7 µM)
